Experimental data reported in ChEMBL document CHEMBL1157664, “Aminopyridinecarboxamide-based inhibitors: Structure-activity relationship” (Bioorg Med Chem, 2010).
Active and inactive are the calls of the source. The calls are words filed in the database; no cut-off is given here.

Experiments:
[1] = target: T1, Inhibitor of nuclear factor kappa-B kinase subunit beta (Homo sapiens, UniProt O14920); experiment: Inhibition of human recombinant IKK2-mediated transfer of [gamma33P]ATP to biotinylated IkappaBalpha after 30 mins by scintillation counting
T1 sequence (O14920 whole entry): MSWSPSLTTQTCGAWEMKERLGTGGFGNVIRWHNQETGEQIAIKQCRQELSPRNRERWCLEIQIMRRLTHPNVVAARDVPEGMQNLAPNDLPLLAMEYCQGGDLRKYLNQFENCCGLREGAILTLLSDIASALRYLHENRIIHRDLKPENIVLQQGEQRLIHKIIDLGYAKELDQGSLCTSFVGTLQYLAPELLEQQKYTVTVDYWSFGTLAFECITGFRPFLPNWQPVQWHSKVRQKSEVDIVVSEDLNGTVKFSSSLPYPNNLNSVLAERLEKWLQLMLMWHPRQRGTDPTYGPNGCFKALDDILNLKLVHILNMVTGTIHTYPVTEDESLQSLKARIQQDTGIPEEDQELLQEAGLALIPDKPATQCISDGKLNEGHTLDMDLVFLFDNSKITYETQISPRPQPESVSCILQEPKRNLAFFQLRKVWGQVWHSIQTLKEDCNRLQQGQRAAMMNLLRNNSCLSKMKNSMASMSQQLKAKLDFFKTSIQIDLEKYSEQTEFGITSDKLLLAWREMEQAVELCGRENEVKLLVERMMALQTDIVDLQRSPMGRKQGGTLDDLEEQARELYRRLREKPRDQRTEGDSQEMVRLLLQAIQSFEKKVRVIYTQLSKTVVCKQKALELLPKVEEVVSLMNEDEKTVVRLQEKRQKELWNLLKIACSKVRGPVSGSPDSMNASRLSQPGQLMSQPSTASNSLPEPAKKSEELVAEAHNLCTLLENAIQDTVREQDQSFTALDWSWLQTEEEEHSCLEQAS
How it was run: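 Recombinant human IKK-2 enzyme (46 nM/rxn, 200 ng/rxn). Substrate 5 µM biotinylated IκBα peptide (residues spanning Ser32/Ser36) with 1 µM ATP plus 0.1 µCi [γ-33P]ATP. Buffer 25 mM Hepes pH 7.6 with 1 mM DTT, 2 mM MgCl2, 2 mM MnCl2, 10 mM NaF. Incubated 30 min at 25 °C, stopped with AG1X8 resin in formate buffer pH 3. Supernatant ³³P read by scintillation counting.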

[2] = Antiinflammatory activity in human synovial fibroblasts assessed as inhibition of IL-1-beta-stimulated IL8 production treated 1 hr before IL1-beta challenge measured after 18 hrs by ELISA; type: functional
How it was run: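 Rheumatoid arthritis patient synovial fibroblasts seeded at 1.5 × 10^4 cells/well in DMEM + 15% FBS and left to attach overnight. Medium then changed to DMEM + 1% FBS. Cells pretreated 1 h with increasing compound concentrations (0.2% Me2SO final), then stimulated 18 h with 1 ng/mL IL-1β. Secreted IL-8 measured by ELISA against standard curves (4-parameter logistic). Cytotoxicity checked by Alamar Blue.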

[3] = target: T2, Inhibitor of nuclear factor kappa-B kinase subunit alpha (Homo sapiens, UniProt O15111); experiment: Inhibition of IKK1
T2 sequence (O15111 whole entry): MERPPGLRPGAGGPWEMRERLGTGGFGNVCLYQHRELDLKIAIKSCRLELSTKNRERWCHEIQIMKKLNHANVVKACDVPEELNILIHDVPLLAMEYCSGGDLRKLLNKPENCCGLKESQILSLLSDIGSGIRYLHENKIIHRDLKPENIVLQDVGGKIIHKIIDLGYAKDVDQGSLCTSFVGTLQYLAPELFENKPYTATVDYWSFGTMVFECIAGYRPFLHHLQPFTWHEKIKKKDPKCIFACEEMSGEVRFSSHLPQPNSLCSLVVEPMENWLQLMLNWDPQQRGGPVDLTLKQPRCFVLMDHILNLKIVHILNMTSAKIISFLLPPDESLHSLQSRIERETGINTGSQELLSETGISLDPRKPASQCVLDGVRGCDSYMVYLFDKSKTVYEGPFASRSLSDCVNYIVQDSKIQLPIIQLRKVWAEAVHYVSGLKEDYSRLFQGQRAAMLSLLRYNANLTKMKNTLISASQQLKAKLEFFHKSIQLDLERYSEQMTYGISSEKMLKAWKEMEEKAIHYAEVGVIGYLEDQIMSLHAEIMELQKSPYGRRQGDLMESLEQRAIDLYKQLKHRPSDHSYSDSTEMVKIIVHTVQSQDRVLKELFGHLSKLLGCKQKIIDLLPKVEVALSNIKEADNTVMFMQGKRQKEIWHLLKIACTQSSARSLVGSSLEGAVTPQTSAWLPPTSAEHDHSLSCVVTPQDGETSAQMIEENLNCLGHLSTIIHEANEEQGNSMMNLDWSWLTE

[4] = target: T3, Serine/threonine-protein kinase TBK1 (Homo sapiens) (UniProt Q9UHD2); experiment: Inhibition of TBK1
T3 sequence (whole entry): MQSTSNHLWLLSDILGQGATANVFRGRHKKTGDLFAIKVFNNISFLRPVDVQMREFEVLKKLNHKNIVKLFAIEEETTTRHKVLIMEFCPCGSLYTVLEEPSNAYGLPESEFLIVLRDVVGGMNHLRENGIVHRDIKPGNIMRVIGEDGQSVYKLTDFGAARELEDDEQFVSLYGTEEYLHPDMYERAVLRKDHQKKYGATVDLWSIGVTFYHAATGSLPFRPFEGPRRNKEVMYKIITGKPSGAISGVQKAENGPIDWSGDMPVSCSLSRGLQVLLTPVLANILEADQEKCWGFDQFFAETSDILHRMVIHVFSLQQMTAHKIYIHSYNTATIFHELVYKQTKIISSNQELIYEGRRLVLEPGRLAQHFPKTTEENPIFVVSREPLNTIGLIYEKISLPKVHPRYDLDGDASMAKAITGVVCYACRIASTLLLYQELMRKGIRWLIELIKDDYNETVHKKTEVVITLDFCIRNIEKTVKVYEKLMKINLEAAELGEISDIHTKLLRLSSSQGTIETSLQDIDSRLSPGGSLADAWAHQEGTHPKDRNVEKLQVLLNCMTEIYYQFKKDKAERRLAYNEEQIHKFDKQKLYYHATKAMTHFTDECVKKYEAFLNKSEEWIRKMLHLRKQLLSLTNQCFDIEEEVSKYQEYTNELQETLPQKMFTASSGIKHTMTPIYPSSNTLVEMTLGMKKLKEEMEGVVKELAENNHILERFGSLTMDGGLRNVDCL

[5] = target: T4, Inhibitor of nuclear factor kappa-B kinase subunit epsilon (Homo sapiens) (UniProt Q14164); experiment: Inhibition of IKKI
T4 sequence (whole entry): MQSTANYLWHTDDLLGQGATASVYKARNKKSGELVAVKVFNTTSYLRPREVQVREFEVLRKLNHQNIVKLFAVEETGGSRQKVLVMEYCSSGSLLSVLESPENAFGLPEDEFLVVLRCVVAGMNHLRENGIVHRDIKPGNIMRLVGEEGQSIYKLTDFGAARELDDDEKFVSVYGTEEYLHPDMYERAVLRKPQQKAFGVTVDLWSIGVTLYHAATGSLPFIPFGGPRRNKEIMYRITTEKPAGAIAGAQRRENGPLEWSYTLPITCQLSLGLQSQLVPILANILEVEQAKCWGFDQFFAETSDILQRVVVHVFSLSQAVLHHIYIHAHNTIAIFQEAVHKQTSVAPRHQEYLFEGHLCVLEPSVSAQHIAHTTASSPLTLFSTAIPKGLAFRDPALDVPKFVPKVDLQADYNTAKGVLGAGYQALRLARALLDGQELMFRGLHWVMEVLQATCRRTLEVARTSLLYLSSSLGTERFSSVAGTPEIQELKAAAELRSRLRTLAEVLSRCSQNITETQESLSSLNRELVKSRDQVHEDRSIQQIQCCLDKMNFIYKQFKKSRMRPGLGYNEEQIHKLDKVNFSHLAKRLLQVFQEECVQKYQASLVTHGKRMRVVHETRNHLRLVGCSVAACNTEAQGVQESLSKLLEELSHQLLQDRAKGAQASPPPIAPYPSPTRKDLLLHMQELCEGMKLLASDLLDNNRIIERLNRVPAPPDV

Work on `CN1CCN(c2cc(C(=O)Nc3ccc4c(c3)-c3c(c(C(N)=O)nn3-c3ccc(F)cc3)CC4)c(Cl)cn2)CC1` yielded an IC50 [1] of 25 nM, an IC50 [2] of 940 nM and an IC50 [3] of 14000 nM. For the same compound, the inhibition [4] was “inactive” and the inhibition [5] was “inactive”.
